Values after ≈ are worked out from the molar mass of the structure shown.
How the values were obtained:
[1] = test system: MT2; test: Cytotoxicity against human MT2 cells assessed as growth inhibition by MTT assay; assay type: cell-based
[2] = test system: Human immunodeficiency virus 1; test: Antiviral activity against wild type HIV1 3B infected in human MT2 cells assessed as protection against viral infection by MTT assay; assay type: functional, organism-based; conditions: Human immunodeficiency virus 1, 3B
Summary of the method: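 HIV-1 IIIB strain tested in MT-2 human T-cells. […] Triplicate samples at each concentration.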

[3] = test system: Human immunodeficiency virus 1; test: Antiviral activity against HIV1 3B harboring reverse transcriptase Y181C mutant infected in human MT2 cells assessed as protection against viral infection by MTT assay; assay type: functional, organism-based
Summary of the method: (§1)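 MT-2 human T-cells infected with the HIV-1 IIIB strain carrying the listed RT mutation. […] Triplicate samples at each concentration. Compounds were >95% pure by HPLC.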

[4] = test system: Human immunodeficiency virus 1; test: Antiviral activity against HIV1 3B harboring reverse transcriptase K103N/Y181C double mutant infected in human MT2 cells assessed as protection against viral infection by MTT assay; assay type: functional, organism-based; summary of the method: as §1
[5] = Aqueous solubility of the compound in Britton-Robinson buffer at pH 6.5 at 25 degC by shake flask method; assay type: physicochemical
Summary of the method: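 Shake-flask method. Supernatant collected through a 0.2 μm syringe filter and quantified by UV-vis spectrophotometry.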

[6] = Human immunodeficiency virus 1, 3B, MT2, read-out: EC50

Row | Compound | CC50 [1] [nM] | EC50 [2] [nM] | EC50 [3, 6] [nM] | EC50 [4, 6] [nM] | solubility thermodynamic [5] [µg/mL] | EC50 ([4]; mt2) | EC50 ([3]; mt2)
1 | N#Cc1ccc(Nc2nccc(Nc3c(F)cc4cc(C#N)ccc4c3F)n2)cc1 | 4800 | 1.8 | 6 | 50 |  |  | 
2 | Cc1cn2cc(C#N)cc2c(C)c1Nc1ncnc(Nc2ccc(C#N)cc2)n1 | 16000 | 0.52 | 7.1 | 32 | 33.1 (≈ 87 µM) |  | 
3 | Cc1cn2cc(C#N)cc2cc1Nc1ccnc(Nc2ccc(C#N)cc2)n1 | 72000 | 30 | 510 | 6200 |  |  | 
4 | Cc1c(Nc2ccnc(Nc3ccc(C#N)cc3)n2)ccc2cc(C#N)ccc12 | > 100000 | 7 | 8.5 | 130 |  |  | 
5 | N#Cc1ccc(Nc2nccc(Nc3cc4cc(C#N)cn4cc3F)n2)cc1 | 76000 | 200 | 1600 | 4600 |  |  | 
6 | N#Cc1ccc(Nc2nccc(Nc3ccc4cc(C#N)ccc4c3F)n2)cc1 | 45000 | 6 | 70 | 790 |  |  | 
7 | N#Cc1ccc(Nc2ncnc(Nc3c(F)cn4cc(C#N)cc4c3F)n2)cc1 | 20000 | 2.7 | 230 | 2200 |  |  | 
8 | N#Cc1ccc(Nc2nccc(Nc3c(F)cn4cc(C#N)cc4c3F)n2)cc1 | 1000 | 1.4 | 98 |  |  | Not Active | 
9 | N#Cc1ccc(Nc2nc(Nc3ccc4cc(C#N)ccc4c3)nc(OCCCN3CCOCC3)n2)cc1 | 1200 | 120 |  | 150 |  |  | Not Active
10 | Cc1c(Nc2nc(Nc3ccc(C#N)cc3)nc(OCCCN3CCOCC3)n2)ccn2cc(C#N)cc12 | 10000 | 1900 |  |  |  | Not Active | Not Active
11 | Cc1cn2cc(C#N)cc2c(C)c1Nc1ccnc(Nc2ccc(C#N)cc2)n1 | 10100 | 1 | 0.57 | 39 | 8.2 (≈ 21.6 µM) |  | 
12 | Cc1cc2cc(C#N)ccc2c(C)c1Nc1nc(Nc2ccc(C#N)cc2)nc(OCCCN2CCOCC2)n1 | 17000 | 17 | 36 | 16 |  |  | 
13 | N#Cc1ccc(Nc2nc(Nc3ccc4cc(C#N)ccc4c3F)nc(OCCCN3CCOCC3)n2)cc1 | 3800 | 36 | 160 | 180 |  |  | 
14 | Cc1cc2cc(C#N)ccc2c(C)c1Nc1nc(Cl)nc(Nc2ccc(C#N)cc2)n1 | 7500 | 2.3 | 41 | 67 |  |  | 
15 | Cc1cn2cc(C#N)cc2c(C)c1Nc1nc(Cl)nc(Nc2ccc(C#N)cc2)n1 | 38000 | 14000 |  |  |  | Not Active | Not Active
16 | Cc1c(Nc2ccnc(Nc3ccc(C#N)cc3)n2)ccn2cc(C#N)cc12 | > 100000 | 1.4 | 26 | 170 |  |  | 
17 | Cc1cc2cc(C#N)ccc2c(C)c1Nc1ccnc(Nc2ccc(C#N)cc2)n1 | 7800 | 2.9 | 2.2 | 6.9 | 12.2 (≈ 31.2 µM) |  | 
18 | Cc1cc2cc(C#N)ccc2c(C)c1Nc1ncnc(Nc2ccc(C#N)cc2)n1 | 9500 | 1.1 | 1.3 | 7 | 28.7 (≈ 73.3 µM) |  | 
19 | Cc1c(Nc2nc(Nc3ccc(C#N)cc3)nc(OCCCN3CCOCC3)n2)ccc2cc(C#N)ccc12 | 5900 | 21 | 58 | 98 |  |  | 
20 | N#Cc1ccc(Nc2nccc(Nc3ccc4cc(C#N)ccc4c3)n2)cc1 | > 100000 | 24 | 170 | 520 |  |  | 
21 | N#Cc1ccc(Nc2nccc(Nc3ccn4cc(C#N)cc4c3)n2)cc1 | > 100000 | 200 |  |  |  | Not Active | Not Active
22 | N#Cc1ccc(Nc2ncnc(Nc3c(F)cc4cc(C#N)ccc4c3F)n2)cc1 | > 100000 | 1.2 | 7 | 65 |  |  | 

Reference: ChEMBL document CHEMBL3621183, “Discovery and crystallography of bicyclic arylaminoazines as potent inhibitors of HIV-1 reverse transcriptase” (Bioorg Med Chem Lett, 2015)
